Experimental data collected from several papers.
Effect on: cell growth or viability

Structure (SMILES) | cell line | technique | time | IC50
O=C(CNC(=O)c1cccc2ccccc12)Nc1ccccc1Oc1ccc(O)cc1 | SK-N-DZ | – | – | 0.467 µM
O=C(NCCc1c[nH]c2ccccc12)C(=O)c1c[nH]c2ccc(Br)cc12 | C4-2 | MTT | – | > 100 µM
COc1cccc2c1C(=O)c1c(O)c3c(c(O)c1C2=O)C[C@@](O)(C(=O)CO)C[C@@H]3O[C@H]1C[C@H](N)[C@H](O)[C@H](C)O1 | SGC-7901 | MTT | 48 h | 0.13 µM
O=C(O)c1cc(O)c2c(c1)C(=O)c1cccc(O)c1C2=O | HK-2 | MTT | 24 h | 210 µM
COc1ccc2[nH]cc(S(C)(=O)=Nc3cc(OC)c(OC)c(OC)c3)c2c1 (centres unmarked) | C4-2 | MTT | 48 h | > 40 µM
O=C(O)c1cc(O)c2c(c1)C(=O)c1cccc(O[C@@H]3O[C@H](CO)[C@@H](O)[C@H](O)[C@H]3O)c1C2=O | HK-2 | MTT | 24 h | > 500 µM
Cc1c[nH]c(/C=C2\C(=O)Nc3ccccc32)c1CCC(=O)O | RT-112 | MTT | 5 days | 6 µM
COc1cccc2c1C(=O)c1c(O)c3c(c(O)c1C2=O)C[C@@](O)(C(=O)CO)C[C@@H]3O[C@H]1C[C@H](N)[C@H](O)[C@H](C)O1 | KATO III | MTT | 48 h | 0.71 µg/mL
CC(=O)CC(c1ccccc1)c1c(O)c2ccccc2oc1=O (centres unmarked) | HN-6 | – | 72 h | > 20 µM
Nc1ccn([C@@H]2O[C@H](CO)[C@@H](O)C2(F)F)c(=O)n1 | Panc 02.03 | MTT | 72 h | 0.38 µM
Clc1ccc2c(c1)N=C(N1CCNCC1)c1ccccc1N2 | HN-6 | – | 72 h | > 20 µM
CN1CCN(c2ccc3nc(-c4c(N)c5c(F)cccc5[nH]c4=O)[nH]c3c2)CC1 | RT-112 | MTT | 5 days | 0.2 µM
Nc1nc(Nc2ccccc2)nc2c1ncn2[C@@H]1O[C@H](CO)[C@@H](O)[C@H]1O | HN-6 | – | 72 h | > 20 µM
O=C(O)CCCc1ccccc1 | BCPAP | MTT | 72 h | > 50 µM
Clc1ccc(N2CCN(Cc3c[nH]c4ncccc34)CC2)cc1 | HN-6 | – | 72 h | > 20 µM
CC(C)C[C@H](NC(=O)[C@H](Cc1ccccc1)NC(=O)c1cnccn1)B(O)O | A2058 | ATP luminescence | – | 0.013 µM
O=C1Nc2ccc(Cl)cc2[C@@](C#CC2CC2)(C(F)(F)F)O1 | HN-6 | – | 72 h | 18.7 µM
CCOc1ccc(C(=O)NN=C2C=C(C(C)(C)C)C(=O)C(C(C)(C)C)=C2)cc1 | human Fibroblast | resazurin | 24 h | > 100 µM
CC(C)=CCC[C@](C)(O)[C@H]1CC[C@]2(C)[C@@H]1[C@H](O)C[C@@H]1[C@@]3(C)CC[C@H](O[C@@H]4O[C@H](CO)[C@@H](O)[C@H](O)[C@H]4O[C@@H]4O[C@H](CO)[C@@H](O)[C@H](O)[C@H]4O)C(C)(C)[C@@H]3CC[C@]12C | BEAS-2B | MTT | 72 h | > 100 µM

Structure (SMILES) | cell line | technique | time | IC50
COC(=O)CN=c1scc(-c2ccccc2)n1-c1ccccc1C | Panc 02.03 | MTT | 72 h | > 100 µM
COc1cc(Nc2nccc(-c3cnn4nc(OC)ccc34)n2)cc(C(F)(F)F)c1 | RERF-LC-Ad2 | ATP luminescence | – | 0.36 µM
C(=C\c1c[nH]c2ccccc12)/c1ccc2ccccc2n1 | MDA-MB-468 | MTT | – | 11 µM
C=C(C)C(=O)Nc1ccc(-c2c(-c3ccc(Oc4nccc(C)n4)c(F)c3)c3c(N)ncnc3n2C)cc1 | RT-112 | ATP luminescence | 96 h | 0.212 µM
Nc1ccc(Cl)c[n+]1[Pt-2]([Cl])([Cl])[n+]1cc(Cl)ccc1N | BEAS-2B | MTT | 48 h | 6.33 µM
CCN1C(=O)N(c2c(F)c(OC)cc(OC)c2F)Cc2cnc3[nH]c(CN4CCOCC4)cc3c21 | KATO III | ATP luminescence | 96 h | 0.00148 µM
COc1cc2nc(N3CCN(C(=O)c4ccco4)[C@H]4CCCC[C@H]43)nc(N)c2cc1OC (racemic) | HN-6 | – | 72 h | 15.6 µM
COc1ccc2c(C(=O)C(=O)NCCc3c[nH]c4ccccc34)c[nH]c2c1 | C4-2 | MTT | – | > 100 µM
COc1cccc(Oc2ccccc2NC(=O)CNC(=O)c2cccc3ccccc23)c1 | SK-N-DZ | – | – | 0.288 µM
COc1cc(O)c2c(c1)C(=O)c1cc(C)cc(O)c1C2=O | HK-2 | MTT | 24 h | > 500 µM
CC(C)(C)C1=CC(=NNC(=O)C2CCCCC2)C=C(C(C)(C)C)C1=O | human Fibroblast | resazurin | 24 h | > 100 µM
COc1cccc2c1C(=O)c1c(O)c3c(c(O)c1C2=O)C[C@@](O)(C(=O)CO)C[C@@H]3O[C@H]1C[C@H](N)[C@H](O)[C@H](C)O1 | A2058 | WST-1 | 72 h | 0.04 µM
COc1ccc2[nH]cc(C(=O)C(=O)CCCc3c[nH]c4ccccc34)c2c1 | C4-2 | MTT | – | > 100 µM
O=C(CNC(=O)c1cccc2ccccc12)Nc1ccccc1Oc1cccc(O)c1 | SK-N-DZ | – | – | 0.539 µM
O=C1NC(=NCc2cccs2)S/C1=C\c1ccc2ncccc2c1 | LOX IMVI | – | – | 4.4 µM
CC(C)(C=O)Cc1cc(C(C)(C)C)c(O)c(C(C)(C)C)c1 | HN-6 | – | 72 h | > 20 µM
CCN1CCN(c2ccc(Nc3cc(N(C)C(=O)Nc4c(Cl)c(OC)cc(OC)c4Cl)ncn3)cc2)CC1 | RT-112 | ATP luminescence | 96 h | 0.0117 µM
CCN(CC)CCNC(=O)COc1ccc(OC)cc1 | HN-6 | – | 72 h | > 20 µM
CCCCCCNC(=O)n1cc(F)c(=O)[nH]c1=O | C6 | MTT | 72 h | 7 µM
